Columns and labels:
Type in all cases: functional, cell-based
[1] = target: T1, Melatonin receptor type 1A (Homo sapiens, UniProt P48039); assay: Agonist activity at human MT1 receptor expressed in HEK293 cells assessed as fold change at 1 mM by Fluo-8 based calcium assay relative to Paeovetiol-D; details: filed as agonist
How it was run: (§1)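 HEK293 cells stably expressing human MT1 or MT2, grown in DMEM with 10% FBS at 37 °C, seeded at 4 × 10^4 per well on Matrigel and left overnight. Loaded 1 h with a wash-free calcium dye kit. Compounds tested at 1.0 mM from DMSO/HBSS solutions. Fluorescence read at room temperature, excitation 485 nm, emission 525 nm.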

[2] = target: T2, Melatonin receptor type 1B (Homo sapiens, UniProt P49286); assay: Agonist activity at human MT2 receptor expressed in HEK293 cells by Fluo-8 based calcium assay
T2 sequence (P49286 whole entry): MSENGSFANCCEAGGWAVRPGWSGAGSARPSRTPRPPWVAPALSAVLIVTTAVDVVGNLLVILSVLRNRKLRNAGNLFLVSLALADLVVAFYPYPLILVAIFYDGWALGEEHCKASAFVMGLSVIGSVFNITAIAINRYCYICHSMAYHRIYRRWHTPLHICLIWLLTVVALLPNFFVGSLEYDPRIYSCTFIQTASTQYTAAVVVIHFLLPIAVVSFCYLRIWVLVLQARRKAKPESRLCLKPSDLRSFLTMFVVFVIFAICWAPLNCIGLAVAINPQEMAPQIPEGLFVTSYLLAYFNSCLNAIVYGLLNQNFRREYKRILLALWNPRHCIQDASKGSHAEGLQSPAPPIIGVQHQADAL

[3] = target: T3, Melatonin receptor type 1B (Homo sapiens) (UniProt P49286); assay: Agonist activity at human MT2 receptor expressed in HEK293 cells assessed as fold change at 1 mM by Fluo-8 based calcium assay relative to Paeovetiol-D; details: filed as agonist; how it was run: as §1
T3 sequence (whole entry): T2 sequence (P49286 whole entry)

[4] = target: T1, Melatonin receptor type 1A; assay: Agonist activity at human MT1 receptor expressed in HEK293 cells by Fluo-8 based calcium assay

T1 sequence (P48039 whole entry): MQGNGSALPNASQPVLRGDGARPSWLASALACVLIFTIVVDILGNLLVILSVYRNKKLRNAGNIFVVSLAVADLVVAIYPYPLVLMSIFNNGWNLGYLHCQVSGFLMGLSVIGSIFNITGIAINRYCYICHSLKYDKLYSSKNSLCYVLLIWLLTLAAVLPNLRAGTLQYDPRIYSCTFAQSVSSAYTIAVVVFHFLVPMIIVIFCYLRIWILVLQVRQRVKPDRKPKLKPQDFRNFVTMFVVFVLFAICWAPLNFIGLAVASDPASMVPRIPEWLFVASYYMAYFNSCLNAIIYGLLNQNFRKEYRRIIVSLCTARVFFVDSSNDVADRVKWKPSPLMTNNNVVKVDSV

Structure (SMILES): COc1cc2c(CN(C)C)coc2cc1C
- fold change (FC) [1]: 2
- EC50 [2]: 130 µM
- fold change (FC) [3]: 3
- EC50 [4]: 440 µM
